Assay outcomes: PubChem BioAssay, Johns Hopkins Ion Channel Center
Sampled rows, rich in hits. Any-hit rate of the full collection: about 2.9%.
TRPC6 inh – mouse TRPC6 channel inhibition; Q61143; HEK293-TRPC6, membrane potential dye, ACh-evoked depolarization; hits give low values; B-score at 10 µM; 310,000 compounds, 1.1% hits;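 active means B-score under library mean minus 3 SD, initial fluorescence not abnormally high, positive integrated signal ratio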;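 further: B-score derived from integrated fluorescence ratio over the kinetic read; more negative B-score means stronger inhibition of depolarization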
Target sequence (Q61143 whole entry, looked up): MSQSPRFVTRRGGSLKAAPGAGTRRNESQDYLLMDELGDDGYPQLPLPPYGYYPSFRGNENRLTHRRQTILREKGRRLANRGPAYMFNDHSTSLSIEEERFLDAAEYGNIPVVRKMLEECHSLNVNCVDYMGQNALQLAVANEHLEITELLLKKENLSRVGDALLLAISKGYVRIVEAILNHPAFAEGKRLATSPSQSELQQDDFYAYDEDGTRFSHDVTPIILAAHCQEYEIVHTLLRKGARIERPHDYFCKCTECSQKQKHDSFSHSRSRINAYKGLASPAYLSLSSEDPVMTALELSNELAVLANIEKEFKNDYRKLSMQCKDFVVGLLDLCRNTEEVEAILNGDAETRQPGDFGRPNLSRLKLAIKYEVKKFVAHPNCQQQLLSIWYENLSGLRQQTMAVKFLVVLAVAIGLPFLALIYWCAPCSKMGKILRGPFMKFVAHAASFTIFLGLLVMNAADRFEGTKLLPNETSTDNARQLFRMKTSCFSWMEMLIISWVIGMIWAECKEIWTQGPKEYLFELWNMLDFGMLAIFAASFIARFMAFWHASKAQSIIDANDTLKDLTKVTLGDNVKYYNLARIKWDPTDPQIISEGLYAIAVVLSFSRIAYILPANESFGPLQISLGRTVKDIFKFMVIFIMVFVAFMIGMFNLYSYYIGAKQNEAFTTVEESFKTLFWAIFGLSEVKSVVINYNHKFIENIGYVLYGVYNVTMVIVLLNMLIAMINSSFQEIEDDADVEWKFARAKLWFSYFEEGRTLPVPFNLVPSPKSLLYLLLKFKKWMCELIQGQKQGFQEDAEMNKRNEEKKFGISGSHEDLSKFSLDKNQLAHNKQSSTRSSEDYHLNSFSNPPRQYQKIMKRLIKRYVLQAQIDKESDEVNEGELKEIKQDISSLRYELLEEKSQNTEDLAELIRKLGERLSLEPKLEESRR
Kir21 block – blocks the mouse Kir2.1 inward-rectifier potassium channel; 310,000 compounds, 0.85% hits; B-score at 10 µM; P35561; HEK293-Kir2.1, FluxOR thallium flux fluorescence; hits give low values;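 active means fluorescence ratio B-score at or below minus 3 SD of library scores, with starting-brightness B-score within 2 SD, cut at about -4.2 in these data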;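 further: channel flux triggered by added potassium and thallium sulfate stimulus; B-score of peak minus minimum fluorescence over baseline after thallium stimulus; more negative B-score means stronger Kir2.1 block with less thallium influx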
TRPC6 act – activators of mouse TRPC6 channel; Q61143; HEK293-TRPC6 membrane potential dye fluorescence; hits give high values; B-score at 10 µM; 310,000 compounds, 0.13% hits; AID 2550;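 active means B-score of the integrated fluorescence ratio above library mean plus 3 SD, and starting fluorescence ratio within library mean plus 5 SD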;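 further: higher score means more depolarization so channel activation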
TRPC4 agonist – TRPC4 (mouse) channel activation. HEK293 TRPC4beta/mu-opioid, Fluo4 calcium fluorescence; hits give high values. AID 2237. Q9QUQ5. B-score at 10 µM. 310,000 compounds, 0.49% hits;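 active means B-score above 5 SD of library B-scores, and initial fluorescence ratio not above library mean plus 5 SD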;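 further: positive B-score marks a calcium rise read as TRPC4 activation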
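Material: HEK293 stable line with TRPC4beta plus mu-opioid receptor; technique: Fluo4 calcium-sensitive dye fluorescence, kinetic, 1 Hz baseline; timing: Fluo4 dye loading 45 min at room temperature, 110 s recording; controls: assay buffer as low control, maximal DAMGO as high control; read-out: integrated baseline-normalised fluorescence ratio, converted to per-well B score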
TRPC4 potent – allosterically enhances the mouse TRPC4 cation channel. Q9QUQ5. HEK293 TRPC4beta/mu-opioid, DAMGO EC20, Fluo-4 Ca2+ flux; hits give high values. B-score at 10 µM. 310,000 compounds, 0.42% hits. AID 2227;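 active means B-score of calcium response area above 5 SD of library B-scores, with initial fluorescence ratio within 5 SD of library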
TRPC4 inh – TRPC4 (mouse) channel inhibition. Q9QUQ5. HEK293 TRPC4beta/mu-opioid, DAMGO-evoked Fluo4 calcium flux; hits give low values. B-score at 10 µM. 300,000 compounds, 0.39% hits. AID 2247;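 active means B-score over 3 SD under the library average, no early fluorescence shift, positive overall ratio signal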
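System: stable TRPC4beta/mu-opioid receptor HEK293 cells; Dosing: single-point compound dosing; Measured by: Fluo4 Ca2+ flux fluorescence; Read-out basis: per-well B score of integrated baseline-normalized Fluo4 ratio.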
hERG inh – counter-screen for Kir2.1 inhibitors: effect on human hERG | 320 compounds, 20% hits | shares compounds with Kir21 block | hERG-expressing cells, thallium flux | inhibition, % at 10 µM;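 further: host cells are CHO cells stably expressing hERG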
KCNK9 inh – human KCNK9 off-target activity of Kir2.1 blockers. shares compounds with Kir21 block. KCNK9-expressing cells, ion flux inhibition. inhibition, % at 10 µM. 320 compounds, 5% hits. AID 2329
Kir21 ephys inh – blocks mouse Kir2.1 current in automated electrophysiology; shares compounds with Kir21 block; Kir2.1 cells, automated patch-clamp current inhibition; inhibition, % at 25 µM; 320 compounds, 71% hits; AID 463252
A number is an active result; - = inactive; . = no result shown. Unless noted, how the calls were made is not given here.

SMILES	TRPC6 inh	Kir21 block	TRPC6 act	TRPC4 agonist	TRPC4 potent	TRPC4 inh	hERG inh	KCNK9 inh	Kir21 ephys inh
COc1cc(C)ccc1OCCCCNCc1ccccc1	-	-5.78	-	-	-	-	-	-	36.9%
CN1CCc2c(n(CC(O)CNCc3ccccc3)c3ccccc23)C1=O (stereo not drawn)	-	-6.02	-	-	-	-	-	31.0%	-
CC1CCN(CCCNC(=O)c2ccc3c(Cl)c4c(nc3c2)CCCC4)CC1	-	-	-	-	-	-	.	.	.
CC(Cc1ccc(Cl)cc1)N1CCC(n2nccc2NC(=O)C2CCCC2)CC1 (stereo not drawn)	-	-	-	-	-	-	.	.	.
Cc1cc(C)c(OCCCCN(C)Cc2ccccc2)c(C)c1	-	-7.79	-	-	-	-	-	-	36.3%
Cc1onc(-c2ccccc2Cl)c1C(=O)c1ccccc1	-	-6.37	-	-	-	-	-	-	10.7%
CC(C)c1c(O)nc(SCCC(=O)O)[nH]c1=O	-	-	-	-	-	-	.	.	.
CC(C)CCNC(=O)c1csc2c1CCCCC2	-	-	-	-	-	-	.	.	.
COc1ccc(CN2CCCN(S(=O)(=O)c3ccc(Br)cc3)CC2)cc1	-	-6.78	-	-	-	-	67.0%	-	31.2%
COc1ccc(CCN(C)C(=O)c2oc3ccccc3c2C)cc1OC	-	-6.54	-	-	-	-	-	-	60.6%
Cc1ccc(-c2cnc(NCc3cc4c(cc3[N+](=O)[O-])OCO4)n2C)cc1C	-	-	-	-	-	-	.	.	.
CC(C)CCC(CCNCc1ccccn1)c1ccc(Cl)cc1 (stereo not drawn)	-	-6.7	-	-	-	-	70.0%	-	-
CN(C)C(CNC(=O)CCc1nc2cc(Cl)ccc2n(Cc2ccccc2)c1=O)c1ccccc1 (stereo not drawn)	-	-6.42	-	-	-	-	71.0%	-	-
COCc1ccc(CN2CCCC(C(=O)Nc3ccccc3-c3ccc(OC)cc3)C2)o1 (stereo not drawn)	-	-	-	-	-	-	.	.	.
COCCNCC(O)CON=C1c2ccccc2-c2ccccc21 (stereo not drawn)	-	-7.02	-	55	-	-	-	-	18.7%
O=C1ON=C(c2ccccc2)/C1=C/c1ccccc1	-	-	-	-	-	-	.	.	.
CCOc1nc(C)cc(C)c1S(=O)(=O)c1ccc(Cl)cc1	-	-6.36	-	-	-	-	-	-	-
CCN(Cc1ccc(C#CCCO)cc1)CC1CCCN(CCc2cccc(F)c2)C1 (stereo not drawn)	-	-6.7	-	-	-	-	55.0%	-	13.7%
COc1ccc(N2CCN(C(=S)NCc3ccccc3)CC2)cc1	-	-	-	-	-	-	.	.	.
COc1ccc(CNCc2ccc(OC)c3ccccc23)cc1	-	-14.4	-	-	-	-	-	-	8.1%
OCCNC(=S)NCc1ccccc1	-	-	-	-	-	-	.	.	.
Cc1cccc(OCCC(=O)OCC(=O)Nc2c(C)nn(-c3ccccc3)c2C)c1	-	-	-	-	-	-	.	.	.
CC(C)CCC(C(=O)NC(C)c1ccccc1)C(=O)NC(C)c1ccccc1 (stereo not drawn)	-	-	-	-	-	-	.	.	.
CCn1cc(CCC(=O)NCCc2ccccc2)c2ccccc21	-	-	-	-	-	-	.	.	.
CN(C)CC1CCCCC1C1(O)c2ccccc2CSc2sccc21 (stereo not drawn)	-	-5.71	-	-	-	-	-	-	-
SMILES	TRPC6 inh	Kir21 block	TRPC6 act	TRPC4 agonist	TRPC4 potent	TRPC4 inh	hERG inh	KCNK9 inh	Kir21 ephys inh
COc1ccc(Nc2nc(-c3ccccc3F)nc3ccccc23)cc1OC	-	-	-	-	-	-	.	.	.
Cc1cc(Cl)cc(Br)c1OCCCNCC(C)O (stereo not drawn)	-	-9.32	-	-	-	-	-	-	39.4%
Cc1ccc2[nH]c(=O)c3cc(C(=O)N(C)c4ccccc4C)sc3c2c1	-	-	-	-	-	-	.	.	.
CC(C)CN(C(=O)COC(=O)CNC(=O)c1sc2ccccc2c1Cl)C1CCS(=O)(=O)C1 (stereo not drawn)	-	-	-	-	-	-	-	-	-
COc1ccc(CNC/C=C/c2ccccc2)cc1	-	-11.7	-	-	-	-	-	-	77.6%
CC(=O)N1CCN(C(=O)c2ccc(S(=O)(=O)Nc3cccc(C(F)(F)F)c3)cc2)CC1	-	-	-	-	-	-	-	-	-
CCc1ccc(S(=O)(=O)NCCOc2cccc3cccnc23)cc1	-	-6.97	-	-	-	-	-	-	-
CN(C)CCCOc1ccc(C(C)(C)c2ccccc2)cc1	-	-6.58	-	-	-	-	-	-	39.2%
CSc1ccc(NC(=O)NCCCN2CCC(Cc3ccccc3)CC2)cc1	-	-5.96	-	-	-	-	75.0%	-	20.4%
Cc1sc2ncn(CC(=O)Nc3cccc(S(N)(=O)=O)c3)c(=O)c2c1-c1ccccc1	-	-	-	-	-	-	.	.	.
O=C(CNC(=O)c1ccc(Cl)cc1Cl)OCn1nnc2ccccc2c1=O	-	-	-	-	-	-	.	.	.
NS(=O)(=O)c1ccc(CNC(=O)C(c2ccccc2)c2ccccc2)cc1	-	-	-	-	-	-	.	.	.
O=C(c1ccco1)N(CCC(c1ccccc1)c1ccco1)Cc1ccco1 (stereo not drawn)	-	-6.13	-	-	-	-	-	48.0%	-
C[C@H](NC(=O)N1CCn2c1nc1ccccc12)C(=O)NCc1ccc(F)cc1	-	-	-	-	-	-	.	.	.
Cc1ccc(S(=O)(=O)Oc2ccccc2/C=N/N=C(N)N)cc1	-	-11.4	-	-	-	-	61.0%	-	-
O=C(NC1CC1)c1ccc(C2SCC(=O)N2Cc2ccccc2)cc1 (stereo not drawn)	-	-	-	-	-	-	.	.	.
Clc1ccc(-c2cc(C3CCNCC3)[nH]n2)cc1	-	-8.92	-	-	-	-	-	-	-
CCOC(=O)c1c(-c2ccccc2)oc2ccc(OC(C)C(=O)O)cc12 (stereo not drawn)	-	-	-	-	-	-	.	.	.
Cc1cc(SCC(=O)OCC(=O)N2CCCC2=O)c(C)cc1Br	-	-	-	-	-	-	-	-	-
CCOc1ncccc1C(=O)OCC(=O)N(CC(C)C)c1c(N)n(Cc2ccccc2)c(=O)[nH]c1=O	-	-	-	-	-	-	.	.	.
